Assay results as given in publication PMC4134686 (Journal of the American Chemical Society, 2013).

What was measured:
Experiment in all cases: isothermal titration calorimetry
Format in all cases: binding
[1] = biological target: BsSecA (Bacillus subtilis, UniProt P28366, E208Q)
Procedure, shortened: (§1)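 Full-length native-sequence SecA purified by ion-exchange, hydrophobic and gel-filtration chromatography, then dialysed >18 h against TKM (50 mM Tris-HCl pH 8.0, 50 mM KCl, 5 mM MgCl₂) with 3 buffer changes. Mg-ADP dissolved in final dialysate and titrated at 25 °C into 20 μM WT BsSecA, 30 μM E208Q BsSecA or 10 μM WT EcSecA.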

[2] = biological target: BsSecA (Bacillus subtilis, UniProt P28366)
Procedure, shortened: as §1

[3] = biological target: EcSecA (Escherichia coli, UniProt P10408)
Procedure, shortened: as §1

Q: With Nc1ncnc2c1ncn2[C@@H]1O[C@H](COP(=O)(O)OP(=O)(O)O)[C@@H](O)[C@H]1O [Mg-ADP] as the compound, how does the Kd [1] read?
A: Its Kd is 7700 ± 300 nM.

Q: And the Kd [2]?
A: The Kd was 180 ± 10 nM.

Q: What about the Kd [3] of the same compound?
A: The Kd was 62 ± 4 nM.
